ChEMBL document CHEMBL2331327, “Bioactive abietane and ent-kaurane diterpenoids from Isodon tenuifolius” (J Nat Prod, 2013)
pIC50: −log10 of the molar value. Residues, ends and D or L forms follow the SMILES beside them. *: point of attachment. Cbz = O=C(OCc1ccccc1)*

Key:
RAW264.7 [1] = assay: Inhibition of nitric oxide production in LPS-stimulated mouse RAW264.7 cells measured after 18 hrs by Griess reagent based multilabel plate reader analysis; format: functional, cell-based; details: RAW264.7, 18 h
In short: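 RAW264.7 macrophages in RPMI 1640 with 10% FBS at 2 × 10^5 cells/well, preincubated 24 h at 37 °C, 5% CO2. Then 18 h with 1 μg/mL LPS plus serial dilutions of compound (DMSO stock diluted in medium; top concentration 25 μM). Supernatant mixed 1:1 with Griess reagent, 5 min, absorbance at 570 nm, in triplicate. MG-132 as positive control.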

RAW264.7 [2] = assay: Cytotoxicity against mouse RAW264.7 cells assessed as inhibition of cell viability after 18 hrs by MTS assay; format: cell-based; details: raw264.7, 18 h
In short: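 RAW264.7 cells seeded at 2 × 10^5 cells/well and preincubated 24 h, then exposed to compounds (DMSO solutions) at given concentrations for 18 h. MTS added for 4 h and absorbance read at 490 nm. Viability expressed relative to untreated cells as 100%.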

SW480 = assay: Cytotoxicity against human SW480 cells assessed as inhibition of cell viability after 48 hrs by MTT assay; format: functional, cell-based; details: SW480, 48 h
In short: (§1)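 Cells grown in RPMI-1640 or DMEM with 10% FBS, 37 °C, 5% CO2. Adherent lines seeded at 1 × 10^5 cells/mL and allowed 12 h to attach; suspension cells seeded just before dosing. Compounds tested at various concentrations in triplicate for 48 h; cisplatin and paclitaxel as positive controls. MTT added for 4 h at 37 °C, then lysis in 20% SDS−50% DMF and OD read at 595 nm. IC50 by Reed and Muench method.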

MCF7 = assay: Cytotoxicity against human MCF7 cells assessed as inhibition of cell viability after 48 hrs by MTT assay; format: functional, cell-based; details: MCF7, 48 h; in short: as §1
SMMC-7721 = assay: Cytotoxicity against human SMMC7721 cells assessed as inhibition of cell viability after 48 hrs by MTT assay; format: functional, cell-based; details: SMMC-7721, 48 h; in short: as §1
HL-60 = assay: Cytotoxicity against human HL60 cells assessed as inhibition of cell viability after 48 hrs by MTT assay; format: functional, cell-based; details: HL-60, 48 h; in short: as §1
A549 = assay: Cytotoxicity against human A549 cells assessed as inhibition of cell viability after 48 hrs by MTT assay; format: functional, cell-based; details: A549, 48 h; in short: as §1

SMILES	pIC50 (RAW264.7 [1])	Activity (RAW264.7 [2])	pIC50 (SW480)	pIC50 (MCF7)	pIC50 (SMMC-7721)	pIC50 (HL-60)	pIC50 (A549)
C=C1C(=O)[C@]23C[C@H]1C[C@H](OC(C)=O)[C@H]2[C@]1(C)[C@@H](OC(C)=O)C[C@H](O)C(C)(C)[C@H]1C[C@@H]3OC(C)=O [ADENANTHIN C]	5.42	Non-toxic	5.29	5.32	5.49	5.74	< 5.00
C=C1[C@@H]2C[C@H](O)[C@H]3[C@@]4(C)[C@H](C[C@H](OC(C)=O)[C@]3(C2)[C@@H]1O)C(C)(C)[C@@H](OC(C)=O)C[C@@H]4O [ADENANTHIN E]	< 4.60	Non-toxic	< 5.00	< 5.00	< 5.00	< 5.00	< 5.00
C=C1[C@@H]2C[C@H](OC(C)=O)[C@H]3[C@]4(C)[C@@H](OC(C)=O)C[C@H](O)C(C)(C)[C@H]4C(=O)[C@H](OC(C)=O)[C@]3(C2)[C@@H]1O [ADENANTHIN J]	< 4.60	Non-toxic	< 5.00	< 5.00	< 5.00	< 5.00	< 5.00
C=C1C(=O)[C@@]23CC(=O)[C@@H]4C(C)(C)[C@@H](OC(C)=O)C[C@H](O)[C@@]4(C)[C@@H]2[C@@H](O)C[C@@H]1C3 [INFLEXARABDONIN E]	5.24	Non-toxic	5.34	5.32	5.66	5.77	5.17
CC(C)c1cc2c3c(c1)[C@H](O)C[C@H]1[C@](C)(CO)CC[C@H](O2)[C@]31C [ISOABIETENIN A]	< 4.60	Non-toxic	< 5.00	< 5.00	< 5.00	< 5.00	< 5.00
CC(C)[C@@]1(O)CC(=O)C2=C(C1)[C@H](O)C[C@H]1[C@](C)(CO)CCC[C@]21C [ISOABIETENIN B]	< 4.60	Non-toxic	< 5.00	< 5.00	< 5.00	< 5.00	< 5.00
C=C(C=O)[C@H]1C[C@@H](OC(C)=O)[C@H]2[C@@](O)(C1)[C@H](OC(C)=O)C(=O)[C@H]1C(C)(C)[C@H](O)C[C@@H](OC(C)=O)[C@@]12C [ISOABIETENIN C]	4.97	Non-toxic	< 5.00	< 5.00	< 5.00	5.33	< 5.00
CC(C)C[C@@H](C=O)NC(=O)[C@H](CC(C)C)NC(=O)[C@H](CC(C)C)NC(=O)OCc1ccccc1 [MG-132] (Cbz-Leu-Leu-Leu-aldehyde)	6.82						
CC(=O)O[C@H]1C(=O)[C@@]2(C)[C@H]([C@H](OC(=O)c3ccccc3)[C@]3(O)C[C@H](OC(=O)[C@H](O)[C@@H](NC(=O)c4ccccc4)c4ccccc4)C(C)=C1C3(C)C)[C@]1(OC(C)=O)CO[C@@H]1C[C@@H]2O [PACLITAXEL]			6.82	> 8.10	> 8.10	> 8.10	> 8.10
C=C1C(=O)[C@@]23CC[C@@H]4C(C)(C)[C@H](O)CC[C@@]4(C)[C@@H]2[C@@H](O)C[C@@H]1C3 [TENUIFOLIN A]	5.16	Non-toxic	< 5.00	< 5.00	5.13	5.33	< 5.00
C=C1[C@@H]2C[C@H](O)[C@H]3[C@]4(C)CC[C@H](O)C(C)(C)[C@H]4CC[C@]3(C2)[C@@H]1O [TENUIFOLIN B]	< 4.60	Non-toxic	< 5.00	< 5.00	< 5.00	< 5.00	< 5.00
C=C1[C@@H]2C[C@H](OC(C)=O)[C@@H]3[C@](C2)(C(=O)C[C@@H]2C(C)(C)[C@@H](O)C[C@H](OC(C)=O)[C@]23C)[C@@H]1OC(C)=O [TENUIFOLIN C]	< 4.60	Non-toxic	< 5.00	< 5.00	< 5.00	< 5.00	< 5.00
C=C1[C@@H]2C[C@H](OC(C)=O)[C@H]3[C@]4(C)[C@@H](OC(C)=O)C[C@H](O)C(C)(C)[C@H]4C[C@H](O)[C@]3(C2)[C@@H]1O [TENUIFOLIN D]	< 4.60	Non-toxic	< 5.00	< 5.00	< 5.00	< 5.00	< 5.00
C=C1[C@@H]2C[C@H](O)[C@H]3[C@]4(C)CC[C@H](O)C(C)(C)[C@H]4C(=O)C[C@]3(C2)[C@@H]1O [TENUIFOLIN E]	< 4.60	Non-toxic	< 5.00	< 5.00	< 5.00	< 5.00	< 5.00
C=C1[C@@H]2C[C@H](O)[C@@H]3[C@@](CC(=O)[C@@H]4C(C)(C)[C@@H](O)C[C@H](OC(C)=O)[C@]43C)(C2)[C@@H]1O [TENUIFOLIN F]	< 4.60	Non-toxic	< 5.00	< 5.00	< 5.00	< 5.00	< 5.00
C=C1[C@@H]2C[C@H](OC(C)=O)[C@@H]3[C@@](CC(=O)[C@@H]4C(C)(C)[C@@H](O)C[C@H](O)[C@]43C)(C2)[C@@H]1O [TENUIFOLIN G]	< 4.60	Non-toxic	< 5.00	< 5.00	< 5.00	< 5.00	< 5.00
C=C1[C@@H]2CC(=O)[C@@H]3[C@@](CC(=O)[C@@H]4C(C)(C)[C@@H](O)C[C@H](OC(C)=O)[C@]43C)(C2)[C@@H]1O [TENUIFOLIN H]	< 4.60	Non-toxic	< 5.00	< 5.00	< 5.00	< 5.00	< 5.00
C=C1C(=O)[C@@]23CC(=O)[C@@H]4C(C)(C)[C@@H](O)C[C@H](O)[C@@]4(C)[C@@H]2[C@@H](OC(C)=O)C[C@@H]1C3 [TENUIFOLIN I]	5.24	Non-toxic	5.37	5.52	5.72	6.10	5.35
C=C1C(=O)[C@@]23CC(=O)[C@@H]4C(C)(C)[C@@H](OC(C)=O)CC[C@@]4(C)[C@@H]2[C@@H](O)[C@H](O)[C@@H]1C3 [TENUIFOLIN J]	5.06	Non-toxic	< 5.00	< 5.00	5.20	5.42	< 5.00
COC[C@@H]1C(=O)[C@]23C[C@H]1C[C@H](OC(C)=O)[C@H]2[C@@]1(C)[C@H](C(=O)[C@@H]3O)C(C)(C)[C@@H](O)C[C@@H]1O [TENUIFOLIN L]	< 4.60	Non-toxic	< 5.00	< 5.00	< 5.00	< 5.00	< 5.00
